≈ marks a conversion by molar mass, not a printed value.

For one experiment, the system named is Aspergillus niger. Kind of experiment: Antifungal activity against Aspergillus niger NCIM 1196 by agar dilution method. Format: functional. In outline: (§1)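 MIC determined by standard agar dilution per CLSI guidelines. Fluconazole and miconazole were reference drugs, and dimethyl sulfoxide was the solvent control.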
On the technique in general: Agar dilution tests growth on a series of plates holding different concentrations.

Experiment [1] has as its system Escherichia coli. Kind of experiment: Antibacterial activity against Escherichia coli NCIM 2256 by broth dilution method. Format: functional. In outline:
(§2)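 MIC by broth dilution following CLSI guidelines. Ciprofloxacin and ampicillin served as reference drugs.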

The subject of the next experiment is Staphylococcus aureus. Kind of experiment: Antibacterial activity against Staphylococcus aureus NCIM 2901 by broth dilution method. The experiment is classed as functional. In short, it runs like this: as §2
On the technique in general: Dilution methods test growth across graded concentrations, often in twofold steps.

The next experiment has as its system Aspergillus flavus. Put plainly: Antifungal activity against Aspergillus flavus NCIM 539 by agar dilution method. The experiment is classed as functional. In short, it runs like this:
as §1

A further experiment relates to Candida albicans. Put plainly: Antifungal activity against Candida albicans NCIM 3471 by agar dilution method. The experiment is classed as functional. In short, it runs like this:
as §1

Experiment [2] concerns Escherichia coli. Put plainly: Antibacterial activity against Escherichia coli NCIM 2256 by broth dilution method.
The subject of a further experiment is Bacillus subtilis. Put plainly: Antibacterial activity against Bacillus subtilis NCIM 2063 by broth dilution method. The experiment is classed as functional. In short, it runs like this:
as §2

As to `COC(=O)C1=C(C(=O)OC)N(c2ccc(O)cc2)CN(c2ccc(O)cc2)C1`, the MIC (in general, the smallest concentration in the dilution series that meets the test's criterion for growth inhibition) came to 50 µg/mL (≈ 130 µM) with Aspergillus niger; 80 µg/mL (≈ 208 µM) against Escherichia coli [1]; 90 µg/mL (≈ 234 µM) with Staphylococcus aureus; 50 µg/mL (≈ 130 µM) against Aspergillus flavus; 75 µg/mL (≈ 195 µM) against Candida albicans; 80 µg/mL (≈ 208 µM) against Escherichia coli [2].

For `COC(=O)C1=C(C(=O)OC)N(c2cccc([N+](=O)[O-])c2)CN(c2cccc([N+](=O)[O-])c2)C1`, the MIC in the experiment on Aspergillus niger is 100 µg/mL (≈ 226 µM); against Escherichia coli [1], 80 µg/mL (≈ 181 µM); against Staphylococcus aureus it was 80 µg/mL (≈ 181 µM); in the experiment on Aspergillus flavus, 100 µg/mL (≈ 226 µM); in the experiment on Candida albicans it was 100 µg/mL (≈ 226 µM); against Bacillus subtilis, 100 µg/mL (≈ 226 µM).

For `COC(=O)C1=C(C(=O)OC)N(c2ccccn2)CN(c2ccccn2)C1`, the MIC against Aspergillus niger came out at 25 µg/mL (≈ 70.5 µM); against Escherichia coli [1], 60 µg/mL (≈ 169 µM); against Staphylococcus aureus it was 80 µg/mL (≈ 226 µM); in the experiment with Aspergillus flavus it was 12.5 µg/mL (≈ 35.3 µM); against Candida albicans, 25 µg/mL (≈ 70.5 µM); in the experiment on Bacillus subtilis, 40 µg/mL (≈ 113 µM).

In the case of `COC(=O)C1=C(C(=O)OC)N(c2nc3ccc(OC)cc3s2)CN(c2nc3ccc(OC)cc3s2)C1`, the MIC against Aspergillus niger is 12.5 µg/mL (≈ 23.7 µM); against Escherichia coli [1], 40 µg/mL (≈ 76 µM); in the experiment on Staphylococcus aureus it was 100 µg/mL (≈ 190 µM); against Aspergillus flavus, 12.5 µg/mL (≈ 23.7 µM); in the experiment on Candida albicans it was 25 µg/mL (≈ 47.5 µM); in the experiment with Bacillus subtilis, 25 µg/mL (≈ 47.5 µM).

Take `CCOC(=O)C1=C(C(=O)OCC)N(c2nc3ccc(OC)cc3s2)CN(c2nc3ccc(OC)cc3s2)C1`: the minimal inhibitory concentration (MIC) with Aspergillus niger came out at 12.5 µg/mL (≈ 22.5 µM); in the experiment on Escherichia coli [1], 15 µg/mL (≈ 27 µM); against Staphylococcus aureus, 100 µg/mL (≈ 180 µM); with Aspergillus flavus, 12.5 µg/mL (≈ 22.5 µM); in the experiment with Candida albicans, 25 µg/mL (≈ 45.1 µM); in the experiment with Bacillus subtilis, 20 µg/mL (≈ 36.1 µM).

`COC(=O)C1=C(C(=O)OC)N(c2ccccc2)CN(c2ccccc2)C1`: the MIC is 25 µg/mL (≈ 70.9 µM) against Aspergillus niger; 60 µg/mL (≈ 170 µM) in the experiment on Escherichia coli [1]; 90 µg/mL (≈ 255 µM) against Staphylococcus aureus; 25 µg/mL (≈ 70.9 µM) against Aspergillus flavus; 50 µg/mL (≈ 142 µM) in the experiment with Candida albicans; 30 µg/mL (≈ 85.1 µM) against Bacillus subtilis.

As for `COC(=O)C1=C(C(=O)OC)N(c2ccc(Cl)cc2)CN(c2ccc(Cl)cc2)C1`, the minimal inhibitory concentration (MIC) with Aspergillus niger amounted to 25 µg/mL (≈ 59.3 µM); in the experiment with Escherichia coli [1], 60 µg/mL (≈ 142 µM); with Staphylococcus aureus, 100 µg/mL (≈ 237 µM); against Aspergillus flavus, 25 µg/mL (≈ 59.3 µM); in the experiment with Candida albicans, 25 µg/mL (≈ 59.3 µM); in the experiment on Bacillus subtilis, 40 µg/mL (≈ 94.9 µM).

With `CCOC(=O)C1=C(C(=O)OCC)N(c2ccccc2)CN(c2ccccc2)C1`, the MIC against Aspergillus niger amounted to 25 µg/mL (≈ 65.7 µM); in the experiment with Escherichia coli [1], 15 µg/mL (≈ 39.4 µM); with Staphylococcus aureus, 60 µg/mL (≈ 158 µM); in the experiment with Aspergillus flavus, 25 µg/mL (≈ 65.7 µM); with Candida albicans, 50 µg/mL (≈ 131 µM); in the experiment with Bacillus subtilis, 25 µg/mL (≈ 65.7 µM).

Consider `CCOC(=O)C1=C(C(=O)OCC)N(c2ccc(Cl)cc2)CN(c2ccc(Cl)cc2)C1`, for which the MIC in the experiment on Aspergillus niger was 25 µg/mL (≈ 55.6 µM); against Escherichia coli [1], 15 µg/mL (≈ 33.4 µM); against Staphylococcus aureus, 80 µg/mL (≈ 178 µM); in the experiment on Aspergillus flavus it was 25 µg/mL (≈ 55.6 µM); with Candida albicans, 25 µg/mL (≈ 55.6 µM); in the experiment on Bacillus subtilis it was 25 µg/mL (≈ 55.6 µM).

On to `CCOC(=O)C1=C(C(=O)OCC)N(c2ccc(O)cc2)CN(c2ccc(O)cc2)C1`, for which the MIC in the experiment on Aspergillus niger was determined as 50 µg/mL (≈ 121 µM); in the experiment with Escherichia coli [1] it was 50 µg/mL (≈ 121 µM); against Staphylococcus aureus, 100 µg/mL (≈ 242 µM); in the experiment with Aspergillus flavus it was 50 µg/mL (≈ 121 µM); in the experiment on Candida albicans, 75 µg/mL (≈ 182 µM); in the experiment on Bacillus subtilis it was 40 µg/mL (≈ 97 µM).

With `CCOC(=O)C1=C(C(=O)OCC)N(c2cccc([N+](=O)[O-])c2)CN(c2cccc([N+](=O)[O-])c2)C1`, the MIC against Aspergillus niger was found to be 100 µg/mL (≈ 213 µM); with Escherichia coli [1] it was 100 µg/mL (≈ 213 µM); in the experiment on Staphylococcus aureus it was 100 µg/mL (≈ 213 µM); in the experiment with Aspergillus flavus, 100 µg/mL (≈ 213 µM); against Candida albicans, 100 µg/mL (≈ 213 µM); against Bacillus subtilis, 60 µg/mL (≈ 128 µM).

On to `CCOC(=O)C1=C(C(=O)OCC)N(c2ccccn2)CN(c2ccccn2)C1`, for which the MIC with Aspergillus niger came out at 25 µg/mL (≈ 65.4 µM); against Escherichia coli [1], 60 µg/mL (≈ 157 µM); in the experiment with Staphylococcus aureus it was 100 µg/mL (≈ 261 µM); against Aspergillus flavus, 12.5 µg/mL (≈ 32.7 µM); against Candida albicans, 25 µg/mL (≈ 65.4 µM); against Bacillus subtilis, 20 µg/mL (≈ 52.3 µM).

For the molecule `CC1(C)S[C@@H]2[C@H](NC(=O)[C@H](N)c3ccccc3)C(=O)N2[C@H]1C(=O)O` [AMPICILLIN], the MIC against Escherichia coli [1], with Staphylococcus aureus and in the experiment with Escherichia coli [2] was 50 µg/mL (≈ 143 µM) throughout.

`O=C(O)c1cn(C2CC2)c2cc(N3CCNCC3)c(F)cc2c1=O` [CIPROFLOXACIN]: the MIC against Escherichia coli [1] was 15 µg/mL (≈ 45.3 µM); in the experiment with Bacillus subtilis, 25 µg/mL (≈ 75.4 µM).

Take `OC(Cn1cncn1)(Cn1cncn1)c1ccc(F)cc1F` [FLUCONAZOLE]: the minimum inhibitory concentration (MIC) against Aspergillus niger amounted to 25 µg/mL (≈ 81.6 µM); with Aspergillus flavus, 25 µg/mL (≈ 81.6 µM); with Candida albicans, 40 µg/mL (≈ 131 µM).

In the case of `Clc1ccc(COC(Cn2ccnc2)c2ccc(Cl)cc2Cl)c(Cl)c1` (stereo not drawn) [MICONAZOLE], the minimum inhibitory concentration (MIC) in the experiment on Aspergillus niger, with Aspergillus flavus and against Candida albicans was 12.5 µg/mL (≈ 30 µM) throughout.

For the origin of these results see ChEMBL document CHEMBL2390854, “Green synthesis of tetrahydropyrimidine analogues and evaluation of their antimicrobial activity” (2013).
